Source: ChEMBL document CHEMBL1156066 (J Med Chem, 2009)
Values after ≈ are worked out from the molar mass of the structure shown. One block for each compound: values may come before it.

Tests used:
[1] = test system: Hepatocyte; test: Cytotoxicity against human hepatocytes up to 200 uM in presence of CYP450 enzymes; type: ADME, cell-based
In short: (§1)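 Hepatocytes in vitro were exposed to concentrations up to 200 μM, with or without expression of each of the four major CYP 450 enzymes.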

[2] = Cmax in dog at 200 mg/kg; type: ADME, organism-based, Canis lupus familiaris; parameters: dose 200 mg/kg; conditions: in vivo
In short: (§2)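 Dogs were dosed at 200 mpk, with ECG monitored for drug-related changes and plasma Cmax determined.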

[3] = Inhibition of HIV1 LAI gp120/CD4 interaction in human HeLa67 cells assessed as inhibition of viral entry after 3 days by luciferase reporter gene assay; type: cell-based
In short: (§3)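 HeLa 67 cells (HeLa expressing CD4, CCR5 and CXCR4; DMEM, 10% heat-inactivated FBS, penicillin/streptomycin) were plated at 10^5 cells/well the day before infection. They were then infected with HIV LAI-Δenv-luc pseudotyped with JRFL or LAI envelope, in the presence of 10-step 3-fold DMSO serial dilutions (30 mM stocks), run in duplicate. After 3 days at 37 C, firefly luciferase was read. EC50 was from a one-site fit.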

[4] = Ratio of plasma concentration in dog at 5 mg/kg, po to EC50 for HIV1 clinical isolates; type: ADME, organism-based; parameters: dose 5 mg/kg, route oral; conditions: in vivo
[5] = Ratio of plasma concentration in rat at 5 mg/kg, po to EC50 for HIV1 clinical isolates; type: ADME, organism-based; parameters: dose 5 mg/kg, route oral; conditions: in vivo
[6] = Lipophilicity, log D at pH 6.5; type: physicochemical; conditions: buffer
In short: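 Log D was measured by the octanol/water shake-flask method using phosphate buffered solution, pH 6.5.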

[7] = Cytotoxicity against human hepatic cancer cells; type: cell-based, Cancer cell lines
[8] = Cytotoxicity against HEK cells; type: cell-based, HEK293; conditions: human
[9] = target: Cytochrome P450 2C9 (Homo sapiens, UniProt P11712); test: Inhibition of recombinant CYP2C9; type: ADME
[10] = Cytotoxicity against human neuronal tumor cells; type: cell-based
[11] = Metabolic stability in human liver microsomes assessed as half life; type: ADME, Microsome
[12] = target: T1, Cytochrome P450 3A4 (Homo sapiens, UniProt P08684); test: Inhibition of recombinant CYP3A4 using 7-benzyloxyresorufin as substrate; type: ADME
[13] = Oral bioavailability in monkey at 5 mg/kg; type: ADME, organism-based, Macaca mulatta; conditions: rhesus monkey, in vivo
[14] = test system: Hepatocyte; test: Cytotoxicity against human hepatocytes up to 200 uM in absence of CYP450 enzymes; type: ADME, cell-based; in short: as §1
[15] = test system: Human immunodeficiency virus 1; test: Antiviral activity against HIV1 clinical isolates; type: functional, organism-based
[16] = Stability at pH 2 after 48 hrs; type: physicochemical; conditions: buffer, pH 2, 48 h
In short: (§4)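 The compound was held in solution at pH 2 or pH 7 for 48 h at 37 C and then checked for chemical change.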

[17] = target: Voltage-gated inwardly rectifying potassium channel KCNH2 (Homo sapiens, UniProt Q12809); test: Inhibition of human ERG by channel flux assay
[18] = Aqueous solubility of crystalline form of compound in buffer solution of pH 1.5 at 25 degC; type: physicochemical
[19] = Aqueous solubility of crystalline form of compound in buffer solution of pH 10 at 25 degC; type: physicochemical
[20] = Cytotoxicity against human PBMC; type: cell-based
[21] = Oral bioavailability in rat at 5 mg/kg administered as crystalline suspension; type: ADME, organism-based; conditions: in vivo
[22] = Cytotoxicity against human MT2 cells after 3 days by XTT assay; type: cell-based
In short: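 Uninfected MT-2 cells were exposed to 10-step 3-fold serial compound dilutions (30 mM DMSO stocks), run in parallel with the antiviral assay. Cell health was read by XTT after 3 days. CC50 was fitted with the same one-site equation as EC50.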

[23] = Terminal half life in rat at 5 mg/kg, iv; type: ADME, organism-based; parameters: dose 5 mg/kg, route intravenous; conditions: in vivo, read-out: beta t1/2 (converted)
[24] = Solubility at pH 4 to 8; type: physicochemical; conditions: buffer
[25] = target: Cytochrome P450 2D6 (Homo sapiens, UniProt P10635); test: Inhibition of recombinant CYP2D6; type: ADME
[26] = target: T1, Cytochrome P450 3A4; test: Inhibition of recombinant CYP3A4 using benzyloxy-4-(trifluoromethyl)coumarin as substrate; type: ADME
[27] = Solubility at pH 1.5; type: physicochemical; conditions: buffer
[28] = Cytotoxicity against human lung cancer cell; type: cell-based, Cancer cell lines; conditions: lung cancer cells
[29] = Aqueous solubility of crystalline form of compound in buffer solution of pH 6.5 at 25 degC; type: physicochemical
In short: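 Solubility of the crystalline solid was measured 24-72 h after adding it to phosphate buffered solution, pH 6.5, at room temperature.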

[30] = test system: Canis familiaris; test: Cardiotoxicity in dog assessed as changes in ECG at 200 mg/kg; type: toxicity, organism-based, Canis lupus familiaris; parameters: dose 200 mg/kg; conditions: in vivo; in short: as §2
[31] = Ratio of plasma concentration in monkey at 5 mg/kg, po to EC50 for HIV1 clinical isolates; type: ADME, organism-based; parameters: dose 5 mg/kg, route oral; conditions: in vivo
[32] = Cytotoxicity against human T cell; type: cell-based; conditions: T cells
[33] = Cytotoxicity against human larynx cancer cells; type: cell-based, Cancer cell lines
[34] = Permeability across human Caco-2 cell membrane at pH 6.5; type: ADME, cell-based; conditions: Caco-2, pH 6.5, read-out: permeability
[35] = target: T2, Cytochrome P450 1A2 (Homo sapiens, UniProt P05177); test: Inhibition of recombinant CYP1A2; type: ADME
T2 sequence (P05177 whole entry): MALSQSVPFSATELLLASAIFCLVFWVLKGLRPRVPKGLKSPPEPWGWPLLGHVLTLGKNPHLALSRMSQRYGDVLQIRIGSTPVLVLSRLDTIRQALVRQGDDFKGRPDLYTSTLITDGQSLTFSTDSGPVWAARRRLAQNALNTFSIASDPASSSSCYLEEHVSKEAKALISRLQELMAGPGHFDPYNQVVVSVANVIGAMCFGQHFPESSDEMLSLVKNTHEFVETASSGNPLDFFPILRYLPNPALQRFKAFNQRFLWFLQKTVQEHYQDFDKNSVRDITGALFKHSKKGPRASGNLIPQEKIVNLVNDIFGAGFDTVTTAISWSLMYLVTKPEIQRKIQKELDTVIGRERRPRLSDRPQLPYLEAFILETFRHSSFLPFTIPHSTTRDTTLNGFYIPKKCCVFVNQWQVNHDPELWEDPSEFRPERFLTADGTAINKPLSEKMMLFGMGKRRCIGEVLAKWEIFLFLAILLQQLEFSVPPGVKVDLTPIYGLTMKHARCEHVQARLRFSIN

[36] = Cytotoxicity against human cervical cancer cells; type: cell-based, Cancer cell lines
[37] = test system: Rattus norvegicus; test: AUC in rat at 5 mg/kg, po; type: ADME, organism-based, Plasma; parameters: dose 5 mg/kg, route oral; conditions: in vivo
[38] = Stability at pH 7 after 48 hrs; type: physicochemical; conditions: buffer, pH 7, 48 h; in short: as §4
[39] = target: Cytochrome P450 2C19 (Homo sapiens, UniProt P33261); test: Inhibition of recombinant CYP2C19; type: ADME
[40] = Inhibition of HIV1 JRFL gp120/CD4 interaction in human HeLa67 cells assessed as inhibition of viral entry after 3 days by luciferase reporter gene assay; type: cell-based; in short: as §3
[41] = Aqueous solubility of crystalline form of compound in buffer solution of pH 11 at 25 degC; type: physicochemical
[42] = Aqueous solubility of crystalline form of compound in buffer solution of pH 2.1 at 25 degC; type: physicochemical
[43] = Oral bioavailability in dog at 5 mg/kg; type: ADME, organism-based, Canis lupus familiaris; conditions: in vivo

T1 sequence (P08684 whole entry): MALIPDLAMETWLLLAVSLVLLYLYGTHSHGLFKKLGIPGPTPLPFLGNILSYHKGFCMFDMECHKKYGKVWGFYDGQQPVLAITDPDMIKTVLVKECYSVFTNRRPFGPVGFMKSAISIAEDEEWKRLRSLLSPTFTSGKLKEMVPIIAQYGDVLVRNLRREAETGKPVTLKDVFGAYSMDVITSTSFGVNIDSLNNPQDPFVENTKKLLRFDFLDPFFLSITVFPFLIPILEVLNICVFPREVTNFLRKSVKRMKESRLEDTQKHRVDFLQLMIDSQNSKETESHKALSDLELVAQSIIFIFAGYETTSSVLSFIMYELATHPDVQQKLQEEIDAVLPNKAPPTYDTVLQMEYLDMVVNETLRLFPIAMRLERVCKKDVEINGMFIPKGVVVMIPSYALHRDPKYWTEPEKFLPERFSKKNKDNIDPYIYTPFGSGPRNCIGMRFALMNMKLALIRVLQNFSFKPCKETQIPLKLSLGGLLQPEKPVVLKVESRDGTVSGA
Sequence of Cytochrome P450 2D6 (P10635 whole entry): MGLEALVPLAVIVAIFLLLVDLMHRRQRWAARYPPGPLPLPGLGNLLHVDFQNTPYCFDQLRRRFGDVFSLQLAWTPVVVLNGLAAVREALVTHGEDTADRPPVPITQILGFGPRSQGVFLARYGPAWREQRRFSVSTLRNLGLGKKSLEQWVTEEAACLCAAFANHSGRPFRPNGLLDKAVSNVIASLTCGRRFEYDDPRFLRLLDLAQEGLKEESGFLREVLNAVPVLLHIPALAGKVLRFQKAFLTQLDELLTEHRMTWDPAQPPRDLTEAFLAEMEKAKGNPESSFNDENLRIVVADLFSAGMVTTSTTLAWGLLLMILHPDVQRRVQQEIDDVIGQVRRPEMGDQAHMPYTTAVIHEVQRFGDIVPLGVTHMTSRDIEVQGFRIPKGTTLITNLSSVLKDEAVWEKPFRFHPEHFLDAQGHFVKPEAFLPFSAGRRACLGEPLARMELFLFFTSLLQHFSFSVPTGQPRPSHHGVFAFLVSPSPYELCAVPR
Sequence of Voltage-gated inwardly rectifying potassium channel KCNH2 (Q12809 whole entry): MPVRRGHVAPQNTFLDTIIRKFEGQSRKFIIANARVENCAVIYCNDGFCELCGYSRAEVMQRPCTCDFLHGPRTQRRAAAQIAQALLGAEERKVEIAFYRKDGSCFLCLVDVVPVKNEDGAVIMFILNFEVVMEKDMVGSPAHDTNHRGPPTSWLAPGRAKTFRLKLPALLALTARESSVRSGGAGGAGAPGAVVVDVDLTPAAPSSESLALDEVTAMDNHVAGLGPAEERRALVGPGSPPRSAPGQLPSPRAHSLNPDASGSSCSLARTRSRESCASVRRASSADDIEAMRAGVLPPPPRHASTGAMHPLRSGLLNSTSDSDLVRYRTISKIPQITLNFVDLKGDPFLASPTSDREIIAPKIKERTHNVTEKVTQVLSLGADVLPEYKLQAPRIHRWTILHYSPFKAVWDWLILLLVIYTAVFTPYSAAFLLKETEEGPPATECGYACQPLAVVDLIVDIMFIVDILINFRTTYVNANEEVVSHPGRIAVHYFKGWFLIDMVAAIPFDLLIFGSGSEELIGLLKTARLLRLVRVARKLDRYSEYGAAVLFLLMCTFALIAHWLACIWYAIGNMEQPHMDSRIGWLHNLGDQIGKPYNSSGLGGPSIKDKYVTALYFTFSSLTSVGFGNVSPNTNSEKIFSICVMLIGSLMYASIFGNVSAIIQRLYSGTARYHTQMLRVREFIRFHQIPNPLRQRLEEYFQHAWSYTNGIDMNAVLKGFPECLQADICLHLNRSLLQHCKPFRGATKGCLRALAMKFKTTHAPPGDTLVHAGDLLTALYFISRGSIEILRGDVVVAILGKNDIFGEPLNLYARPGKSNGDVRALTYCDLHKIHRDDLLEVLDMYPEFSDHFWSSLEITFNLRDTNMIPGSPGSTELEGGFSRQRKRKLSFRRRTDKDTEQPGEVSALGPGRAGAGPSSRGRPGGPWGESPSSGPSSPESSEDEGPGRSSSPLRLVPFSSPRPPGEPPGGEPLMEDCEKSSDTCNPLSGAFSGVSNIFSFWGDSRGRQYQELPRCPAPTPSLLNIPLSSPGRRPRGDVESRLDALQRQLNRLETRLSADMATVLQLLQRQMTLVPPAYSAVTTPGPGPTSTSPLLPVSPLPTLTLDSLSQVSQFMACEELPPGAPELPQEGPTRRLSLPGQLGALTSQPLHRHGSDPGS
Sequence of Cytochrome P450 2C9 (P11712 whole entry): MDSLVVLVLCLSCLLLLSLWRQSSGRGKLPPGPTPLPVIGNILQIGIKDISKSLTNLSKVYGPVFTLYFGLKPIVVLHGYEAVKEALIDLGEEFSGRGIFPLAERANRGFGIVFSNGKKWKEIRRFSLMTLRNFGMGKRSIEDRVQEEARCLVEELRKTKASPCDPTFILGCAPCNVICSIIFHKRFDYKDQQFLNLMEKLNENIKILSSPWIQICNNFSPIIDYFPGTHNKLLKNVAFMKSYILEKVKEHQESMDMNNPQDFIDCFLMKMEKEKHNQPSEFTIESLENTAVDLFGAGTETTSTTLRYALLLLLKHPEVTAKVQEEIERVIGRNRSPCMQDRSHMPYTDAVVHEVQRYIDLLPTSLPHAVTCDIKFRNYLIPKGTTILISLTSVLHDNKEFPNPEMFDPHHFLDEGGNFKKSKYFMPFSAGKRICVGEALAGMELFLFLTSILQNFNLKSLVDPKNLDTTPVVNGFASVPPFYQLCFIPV
Sequence of Cytochrome P450 2C19 (P33261 whole entry): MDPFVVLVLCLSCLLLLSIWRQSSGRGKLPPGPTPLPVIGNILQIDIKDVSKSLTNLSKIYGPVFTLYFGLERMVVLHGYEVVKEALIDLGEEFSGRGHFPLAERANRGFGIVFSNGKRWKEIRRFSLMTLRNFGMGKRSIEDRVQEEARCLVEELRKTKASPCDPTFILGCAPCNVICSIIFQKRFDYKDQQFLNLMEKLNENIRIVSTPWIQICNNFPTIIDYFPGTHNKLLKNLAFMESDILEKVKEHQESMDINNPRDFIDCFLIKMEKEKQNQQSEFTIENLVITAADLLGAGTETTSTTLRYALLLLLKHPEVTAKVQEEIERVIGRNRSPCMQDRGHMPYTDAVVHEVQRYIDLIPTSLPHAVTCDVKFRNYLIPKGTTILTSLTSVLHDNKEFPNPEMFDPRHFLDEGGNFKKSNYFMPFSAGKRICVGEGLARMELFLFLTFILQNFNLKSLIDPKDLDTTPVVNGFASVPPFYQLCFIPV

Cmax [2]: 33 µM
EC50 [3]: 0.00115 µM
Ratio [4]: 18
Ratio [5]: 18
logD [6]: 1.5
IC50 [9]: 30 µM
half-life [11]: > 100 min
IC50 [12]: > 40 µM
bioavailability [13]: 60%
EC50 [15]: 0.0365 µM
Stability [16]: Stable
solubility [18]: 900 µg/mL (≈ 2130 µM)
solubility [19]: 250 µg/mL (≈ 592 µM)
bioavailability [21]: 55%
half-life [23]: 144 min
solubility [24]: 40 µg/mL (≈ 94.7 µM)
IC50 [25]: > 40 µM
IC50 [26]: > 40 µM
solubility [27]: 900 µg/mL (≈ 2130 µM)
solubility [29]: 40 µg/mL (≈ 94.7 µM)
Ratio [31]: 18
Papp [34]: 17.8 ×10⁻⁶ cm/s
IC50 [35]: > 40 µM
AUC [37]: 6.3 µg/h/mL
Stability [38]: Stable
IC50 [39]: > 40 µM
EC50 [40]: 0.00088 µM
Structure (SMILES): COc1ncc(OC)c2c(C(=O)C(=O)N3CCN(C(=O)c4ccccc4)CC3)c[nH]c12
Activity [1]: Non-toxic
CC50 [7]: ≥ 120 µM
CC50 [8]: ≥ 120 µM
CC50 [10]: ≥ 120 µM
Activity [14]: Non-toxic
IC50 [17]: > 80 µM
CC50 [20]: ≥ 120 µM
CC50 at 72 h [22]: > 300 µM
CC50 [28]: ≥ 120 µM
Activity [30]: Non-toxic
CC50 [32]: ≥ 120 µM
CC50 [33]: ≥ 120 µM
CC50 [36]: ≥ 120 µM

solubility [41]: 3300 µg/mL (≈ 8120 µM)
solubility [42]: 1300 µg/mL (≈ 3200 µM)
EC50 [3]: 0.00268 µM
logD [6]: 1.6
half-life [11]: 37 min
bioavailability [13]: 24%
EC50 [15]: 0.0615 µM
bioavailability [43]: 77%
half-life [23]: 18 min
IC50 [25]: 9.7 µM
solubility [29]: 200 µg/mL (≈ 492 µM)
Papp [34]: 5.1 ×10⁻⁶ cm/s
AUC [37]: 0.5 µg/h/mL
EC50 [40]: 0.00147 µM
Structure (SMILES): COc1ccnc2[nH]cc(C(=O)C(=O)N3CCN(C(=O)c4ccccc4)C[C@H]3C)c12
CC50 at 72 h [22]: > 300 µM

logD [6]: 1.8
IC50 [9]: 7.9 µM
half-life [11]: 49.5 min
IC50 [12]: > 40 µM
IC50 [25]: 17 µM
IC50 [26]: > 40 µM
solubility [29]: 936 µg/mL (≈ 2490 µM)
Papp [34]: 16.8 ×10⁻⁶ cm/s
IC50 [35]: > 40 µM
IC50 [39]: 10 µM
EC50 [40]: 0.0017 µM
Structure (SMILES): C[C@@H]1CN(C(=O)c2ccccc2)CCN1C(=O)C(=O)c1c[nH]c2ncccc12
IC50 [17]: > 80 µM
CC50 at 72 h [22]: 280 µM
